Data on 13 molecules can be found in PubChem BioAssay.

Experiment [1] can be described thus: inhibitors of TNFa-induced NFkB p65 translocation, primary screen, imaging, HUVEC, MLSMR starter and 10KST1 sets (AID 438;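 active = inhibition above 20% together with a positive visual image hit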;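 also: compound added about 3h40 before a 20 min TNFalpha stimulation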;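 as to inhibition: signal is the nuclear over cytoplasmic p65 intensity ratio per well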). Particulars: HUVEC TNFa-induced p65 nuclear translocation; cell count: measured here: nuclei count (cytotoxicity indicator), at 2.08 µM; inhibition: at 2 µM, stronger effect = higher value, 0% TNFa-plus-vehicle, 100% no-TNFa wells.
Experiment [2] is described as follows: inhibitors of E-selectin induction by TNFa, primary screen, imaging, HUVEC, immunofluorescence, MLSMR starter and 10KST1 sets (AID 487).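 As to inhibition: signal is fraction of cell area covered by stained E-selectin grains.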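 As to nuclei count: 100% = median nuclei count of all wells on the same plate.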 Particulars: HUVEC TNFalpha-induced E-selectin immunofluorescence imaging, at 2 µM; inhibition: stronger effect = higher value; nuclei count: measured here: cell number, toxicity.
Experiment [3] can be described thus: DUSP6 inhibitors restoring Erk phosphorylation by chemical complementation, primary imaging in DUSP6-transfected HeLa (AID 609;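 active = compounds giving at least 50% inhibition in the cell-based MKP-3 phosphatase rescue imaging test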;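 as to inhibition: phospho-Erk level distribution per well compared with pooled transfected vehicle control wells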). Particulars: HeLa MKP-3 transfected, phospho-Erk imaging KS statistic, at 10 µM, cells stimulated with TPA for 15 min.
The target in experiment [4] is Dual specificity protein phosphatase 6 (Homo sapiens) (UniProt Q16828). Described as above. Particulars: HeLa MKP-3 transfected, phospho-Erk imaging KS statistic; at 10 µM; stronger effect = higher value; cells stimulated with TPA for 15 min.
Experiment [5] deals with Voltage-gated potassium channel subunit beta-2 (Rattus norvegicus) (UniProt P62483). The experiment can be described thus: KvBeta enzyme negative modulators, primary screen, biochemical, NADPH fluorescence (AID 622;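 active = fluorescence slope higher than the sample average by over 3 SD, cut at about -0.22 in these data, passing the limit was not always enough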;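 also: slope of raw intensity against log time taken from 70 to 1610 s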). Particulars: recombinant KvBeta, 4-cyanobenzaldehyde reduction, at 10 µM, stronger effect = higher value.
For experiment [6] the target is unchanged. Briefly: KvBeta positive modulators, primary screen, biochemical, NADPH fluorescence (AID 623;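 active = NADPH fluorescence slope more negative than the mean of all samples by about 3 SD, 99.7% confidence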;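 also: fluorescence intensity change per second fitted from 20 to 320 s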). Particulars: Recombinant KvBeta, NADPH fluorescence decrease slope, 10 min; at 10 µM; stronger effect = lower value.
For experiment [7], the target named is Muscarinic acetylcholine receptor M4 (Homo sapiens) (UniProt P08173). Briefly: compounds altering M4/GIRK thallium flux, either direction, primary screen, M4 allosteric agonist project, cell-based, HEK293 M4/GIRK, BTC-AM (AID 625;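 active = fluorescence slope after compound addition differing from the mean of all tested samples at 99.7% confidence, mostly higher but some lower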;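 also: thallium influx through GIRK channels coupled to M4 in HEK293 cells with BTC-AM dye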). Particulars: at 10 µM, actives lie on both sides. A digest of the protocol:
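Assay system: HEK293 cells with M4 receptor and GIRK channels / Controls: carbachol and DMSO controls / Schedule: 1 h dye loading, 2 min kinetic read / Technique: kinetic fluorescence with BTC-AM dye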

Experiment [8] can be described thus: inhibitors of larval lipid processing in zebrafish, primary screen, whole organism, PED6 fluorescence, gall bladder and intestine (AID 686;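 active = a full or partial loss of lipid-probe fluorescence in the fish gall bladder, intestine or both, judged by eye; inactive = no fluorescence loss, or compound toxic to the fish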;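 also: larvae 5 to 7 days old with five fish per well; signal comes from phospholipase A2 cleavage of quenched PED6 carried via bile; overnight exposure to compound and PED6 before scoring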). Particulars: Zebrafish larvae PED6 lipid processing, fluorescence scoring; screened at 20 µM (by protocol). Summed up:
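Doses: 20 µM single dose. Test system: live zebrafish larvae aged 5-7 days, whole organism. Quantity: five larvae per well. Measured by: By-eye fluorescence microscopy. Reagent: ingested quenched lipid PED6 at 100 nM. Read-out: visual per-well fluorescence inhibition score. Times: overnight exposure of larvae to compound plus PED6.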

Experiment [9] can be described thus: inhibitors of Chlamydomonas gravitaxis, primary screen, whole organism, Chlamydomonas reinhardtii, WT vs cilia-less mutant, absorbance, 96-well (AID 463189;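 active = inhibition at or above 50% relative to wild type and mutant plate controls; inactive = inhibition below 50%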;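 also: 0% = wild type cc124 cells in DMSO and 100% = ciliumless bld1 mutant cells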). Particulars: OD600 absorbance, 2 days, at 10 µM, stronger effect = higher value.
[10] abbreviates: measured here: cell density z-score.
Where [11] appears, read: measured here: nuclear c-Myc green intensity z-score.
Setting [12] is: measured here: nuclear pErk red intensity z-score, stronger effect = higher value.

Activity calls are given as the source filed them.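 The calls were made as follows, unless noted: active = visually confirmed hit in the image check and inhibition above 20%; inconclusive = visually confirmed hit but inhibition not above 20%; inactive = no visual hit in the image check.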

Dual specificity protein phosphatase 6 (Homo sapiens), sequence (Q16828 whole entry, looked up): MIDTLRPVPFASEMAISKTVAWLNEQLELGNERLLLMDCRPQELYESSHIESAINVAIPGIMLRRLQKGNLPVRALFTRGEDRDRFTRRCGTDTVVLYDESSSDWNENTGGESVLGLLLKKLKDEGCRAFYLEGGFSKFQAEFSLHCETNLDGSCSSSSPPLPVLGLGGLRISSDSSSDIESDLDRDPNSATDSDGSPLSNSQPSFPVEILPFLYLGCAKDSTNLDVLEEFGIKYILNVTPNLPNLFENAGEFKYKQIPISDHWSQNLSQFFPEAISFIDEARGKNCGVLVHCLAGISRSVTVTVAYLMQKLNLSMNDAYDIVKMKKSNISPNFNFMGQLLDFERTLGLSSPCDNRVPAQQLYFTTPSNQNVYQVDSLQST
Muscarinic acetylcholine receptor M4 (Homo sapiens), sequence (P08173 whole entry, looked up): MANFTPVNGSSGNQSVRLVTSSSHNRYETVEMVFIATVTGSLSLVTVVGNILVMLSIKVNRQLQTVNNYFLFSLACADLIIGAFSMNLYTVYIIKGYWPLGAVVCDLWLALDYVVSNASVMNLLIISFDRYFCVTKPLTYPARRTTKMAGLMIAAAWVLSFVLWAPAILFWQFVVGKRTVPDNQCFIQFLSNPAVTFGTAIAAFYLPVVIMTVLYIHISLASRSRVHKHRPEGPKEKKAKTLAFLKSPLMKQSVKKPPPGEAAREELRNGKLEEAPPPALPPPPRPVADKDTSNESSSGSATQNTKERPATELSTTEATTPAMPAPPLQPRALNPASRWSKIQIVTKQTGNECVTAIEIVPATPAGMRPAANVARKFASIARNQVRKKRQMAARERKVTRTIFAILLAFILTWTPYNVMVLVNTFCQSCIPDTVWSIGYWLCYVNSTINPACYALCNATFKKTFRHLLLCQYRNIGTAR
Voltage-gated potassium channel subunit beta-2 (Rattus norvegicus), sequence (P62483 whole entry, looked up): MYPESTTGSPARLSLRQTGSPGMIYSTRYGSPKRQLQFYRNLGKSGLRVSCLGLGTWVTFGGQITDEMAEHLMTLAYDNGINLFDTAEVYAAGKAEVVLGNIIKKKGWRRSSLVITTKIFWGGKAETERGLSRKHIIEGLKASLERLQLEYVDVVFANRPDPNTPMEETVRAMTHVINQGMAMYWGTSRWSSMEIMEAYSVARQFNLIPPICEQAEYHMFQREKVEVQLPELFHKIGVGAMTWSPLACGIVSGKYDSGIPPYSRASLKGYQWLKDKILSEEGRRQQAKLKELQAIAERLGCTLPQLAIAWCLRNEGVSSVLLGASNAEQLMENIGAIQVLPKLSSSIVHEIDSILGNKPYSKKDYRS

By inhibition is commonly meant the change of the read-out against control, counted positive when it falls. Take `CC1N(O)C(c2ccc(Cl)cc2Cl)N(O)C1(C)C` (centres undefined): the cell count in experiment [1] came to 482. Also, the inhibition in experiment [1] is 1.9% (inactive); in experiment [2] it was -3.5% (inactive); in experiment [4] it was 7.93% (inactive); in experiment [9], 43.1% (inactive). In experiment [2], the nuclei count is 94.1%. Besides, the values for the z-score in experiment [3] (setting [10]), in experiment [3] (setting [11]) and in experiment [3] (setting [12]) were -0.283, -1.5 and 1.54, respectively. Further, the fluorescence slope was -0.347 (inactive) in experiment [5] and 0.00632 (inactive) in experiment [7]. The NADPH fluorescence slope in experiment [6] is 9.2e-07 (inactive). For the same molecule, the result in [8] was inactive.
As for `Clc1ccccc1CN(Cc1ccccc1)c1ncnc2nc[nH]c12`, in experiment [1], the cell count was found to be 523. The inhibition in experiment [1] was 7.2% (inactive); in experiment [2] it was 5.3% (inactive); in experiment [4] it was 1.63% (inactive); in experiment [9] it was 38.7% (inactive). The nuclei count in experiment [2] came to 93%. Also, the z-score in [3] (setting [10]) was -3.05; in [3] (setting [11]), 1.38; in [3] (setting [12]), 0.29. The fluorescence slope is -0.481 (inactive) in experiment [5] and 0.00447 (inactive) in experiment [7]. In addition, in experiment [6], the NADPH fluorescence slope is -4.9e-05 (inactive). Further, in [8], the outcome was inactive.
Turning to `NC(=O)C1CCN(C2OC(=O)c3ccccc32)CC1` (centres undefined), the cell count in experiment [1] came out at 399. Further, the inhibition was -1.7% (inactive) in experiment [1], -148% (inactive) in experiment [2], 5.65% (inactive) in experiment [4] and 33.2% (inactive) in experiment [9]. In experiment [2], the nuclei count was found to be 160%. Besides, the z-score is 0.349 in [3] (setting [10]), 0.288 in experiment [3] (setting [11]) and -0.804 in experiment [3] (setting [12]). Also, the values for the fluorescence slope in experiment [5] and in experiment [7] were -0.447 (inactive) and 0.0046 (inactive), respectively. Further, the NADPH fluorescence slope in experiment [6] was -8.4e-05 (inactive). Besides, in experiment [8], the molecule was classed as inactive.
On to `Cc1ccc(Cn2ncc3c(N4CCN(Cc5ccc(Cl)cc5)CC4)ncnc32)cc1`, for which the cell count in experiment [1] stood at 549. The inhibition in experiment [1] was 22.5% (active); in [2], -21.2% (inactive); in [4], 5.95% (inactive); in experiment [9], 60.8% (active). The same molecule showed a nuclei count in [2] of 134%. For the same molecule, the z-score is -0.467 in [3] (setting [10]), 0.343 in experiment [3] (setting [11]) and 1.03 in [3] (setting [12]). The fluorescence slope in experiment [5] was -0.368 (inactive); in [7], 0.00938 (inactive). In addition, the NADPH fluorescence slope in [6] was -6.6e-05 (inactive). Besides, the call in experiment [8] was inactive.
Consider `COc1cccc(Cn2c(NCc3ccco3)nc3c2c(=O)n(C)c(=O)n3C)c1`, for which the cell count in experiment [1] is 704. Also, the inhibition is -6.1% (inactive) in experiment [1], -198% (inactive) in experiment [2], 27.8% (inactive) in [4] and 0.377% (inactive) in experiment [9]. In addition, the nuclei count in experiment [2] stood at 180%. Moreover, the z-score in [3] (setting [10]) was determined as 0.733; in [3] (setting [11]), 0.0104; in [3] (setting [12]), 0.0373. Moreover, the results for the fluorescence slope in experiment [5] and in [7] were -0.476 (inactive) and 0.00767 (inactive), respectively. Moreover, in experiment [6], the NADPH fluorescence slope is -0.000112 (inactive). Moreover, the molecule was called inactive in [8].
As to `Cc1cc(N2C(=O)C(=O)/C(=C(/O)c3ccccc3)C2c2cccs2)no1` (centres undefined), in [1], the cell count was found to be 668. Moreover, the inhibition in experiment [1] is 0.1% (inactive); in experiment [2], -91.9% (inactive); in [4], 6.04% (inactive); in [9] it was 24.8% (inactive). The same molecule had a nuclei count in experiment [2] of 165%. In addition, the results for the z-score in [3] (setting [10]), in experiment [3] (setting [11]) and in experiment [3] (setting [12]) were 0.267, -0.396 and -0.163, respectively. Besides, the fluorescence slope in [5] is -0.486 (inactive); in experiment [7], 0.00578 (inactive). Moreover, the NADPH fluorescence slope in [6] is -1.4e-05 (inactive). For the same molecule, the result in experiment [8] was inactive.
Consider `CCCCOc1ccc(C(=O)NCC(=O)NCC(=O)OCC)cc1`, for which the cell count in experiment [1] was 357. Besides, the inhibition is -8.2% (inactive) in experiment [1], -101% (inactive) in [2], -6.59% (inactive) in experiment [4] and -13.2% (inactive) in [9]. This molecule also came in with a nuclei count in experiment [2] of 108%. Moreover, the figures for the z-score in [3] (setting [10]), in experiment [3] (setting [11]) and in [3] (setting [12]) were -0.206, 0.434 and -0.573, respectively. For the same molecule, the fluorescence slope is -0.49 (inactive) in [5] and 0.00496 (inactive) in experiment [7]. Moreover, in [6], the NADPH fluorescence slope was 4.9e-06 (inactive). Also, the result in [8] was inactive.
In the case of `NC(=O)/C(=N\O)c1ccccc1`, in [1], the cell count was 575. Besides, the inhibition in experiment [1] was 5.9% (inactive); in [2], -43.3% (inactive); in experiment [4] it was -4.7% (inactive); in experiment [9], -12.8% (inactive). The same molecule returned a nuclei count in [2] of 113%. Moreover, the z-score in [3] (setting [10]) was -0.256; in [3] (setting [11]) it was -0.324; in [3] (setting [12]) it was 0.104. The values for the fluorescence slope in experiment [5] and in experiment [7] were -0.461 (inactive) and 0.00531 (inactive), respectively. The NADPH fluorescence slope in [6] is -5.1e-05 (inactive). Moreover, the molecule was classed as inactive in [8].
`CSc1nc(N)nc(SCC(=O)C23CC4CC(CC(C4)C2)C3)c1C#N`: the cell count in [1] was 491. Besides, the inhibition is 2.8% (inactive) in experiment [1], -70.2% (inactive) in experiment [2], 15.9% (inactive) in experiment [4] and 35.9% (inactive) in experiment [9]. In [2], this molecule gave a nuclei count of 94.4%. Moreover, the z-score was -0.797 in [3] (setting [10]), 0.314 in [3] (setting [11]) and -0.79 in experiment [3] (setting [12]). Further, the fluorescence slope in experiment [5] was -0.334 (inactive); in [7], 0.00876 (inactive). Further, the NADPH fluorescence slope in experiment [6] is -1.7e-05 (inactive). Besides, the result in [8] was inactive.
On to `C=CCOC(=O)C1=C(C)NC(SCC(=O)Nc2ccc(C)c(Cl)c2)=C(C#N)C1c1ccco1` (centres undefined), for which, in [1], the cell count was found to be 654. Besides, the inhibition in experiment [1] was -12.4% (inactive); in experiment [2] it was -141% (inactive); in experiment [4], 10.1% (inactive); in experiment [9], 6.54% (inactive). Moreover, in experiment [2], the nuclei count was 165%. The z-score was 0.0936 in experiment [3] (setting [10]), -0.359 in experiment [3] (setting [11]) and 0.4 in experiment [3] (setting [12]). The fluorescence slope in [5] is -0.465 (inactive); in experiment [7], 0.00959 (inactive). For the same molecule, in experiment [6], the NADPH fluorescence slope is -2.6e-05 (inactive). Moreover, the molecule was classed as inactive in [8].
As to `COC(=O)C(NC(=O)c1ccc(F)cc1)(Nc1nc(C)cs1)C(F)(F)F` (centres undefined), the cell count in experiment [1] is 695. Also, the inhibition was -6.3% (inactive) in [1], -18.4% (inactive) in [2], -3.95% (inactive) in [4] and 7.8% (inactive) in experiment [9]. The molecule further gave a nuclei count in [2] of 151%. In addition, the z-score in experiment [3] (setting [10]) is -0.266; in experiment [3] (setting [11]) it was -0.66; in experiment [3] (setting [12]), 0.98. Further, the fluorescence slope in experiment [5] is -0.444 (inactive); in experiment [7], 0.00339 (inactive). In [6], the NADPH fluorescence slope is -4.6e-05 (inactive). Besides, in experiment [8], the call was inactive.
As for `COc1ccccc1NC(=O)c1c(C)cc(=O)oc1C`, the cell count in experiment [1] stood at 601. Besides, the inhibition in experiment [1] was -14.3% (inactive); in experiment [2], 35.3% (inactive); in experiment [4], -4.59% (inactive); in [9] it was 17.9% (inactive). The nuclei count in [2] was 145%. Also, the z-score in experiment [3] (setting [10]) was -0.227; in [3] (setting [11]), -0.0987; in experiment [3] (setting [12]), -0.0601. The fluorescence slope in [5] is -0.409 (inactive); in experiment [7], 0.00639 (inactive). For the same molecule, the NADPH fluorescence slope in experiment [6] was -3e-05 (inactive). Besides, the result in [8] was inactive.
For `COc1ccc(OC)c(C2/C(=C(\O)c3ccc(OC)c(Cl)c3)C(=O)C(=O)N2CCN(C)C)c1` (centres undefined), the cell count in experiment [1] was found to be 680. For the same molecule, the inhibition was -6.8% (inactive) in experiment [1], -97.8% (inactive) in experiment [2], -2.91% (inactive) in experiment [4] and 14% (inactive) in [9]. In [2], this molecule yielded a nuclei count of 173%. The results for the z-score in experiment [3] (setting [10]), in experiment [3] (setting [11]) and in experiment [3] (setting [12]) were -0.468, -0.414 and -1.65, respectively. The results for the fluorescence slope in [5] and in experiment [7] were -0.449 (inactive) and 0.00525 (inactive), respectively. Further, the NADPH fluorescence slope in experiment [6] was -3.7e-05 (inactive). The molecule was classed as inactive in experiment [8].
